From PubChem
Scp1 inh: inhibitors of human Scp-1 phosphatase; Q9GZU7; Recombinant Scp1, phosphopeptide, malachite green phosphate absorbance; inhibition, % at 20 µM; actives 0.88% (n = 340,000); AID 493091;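 active = inhibition above about 50% at 20 µM, limit read from the data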;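 also: plate controls were DMSO wells with enzyme for no effect and wells lacking enzyme for full effect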
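System: SCP-1 catalytic domain; Reagent: Phospho 17-mer peptide substrate; Doses: one concentration, 20 µM, with 1.0% DMSO; Incubation: 45 min room-temperature reaction, 5 min colour, 30 min stabiliser; Signal: Phosphate-binding colour reagent, absorbance read at 630 nm.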
PP5 primary: PP5 (human) phosphatase inhibition | inhibition, % at 6.7 µM | AID 1987 | purified PP5c, OMFP substrate fluorescence | actives 0.18% (n = 320,000);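 active = inhibition above the campaign's mean inhibition across all tested compounds plus 3 SD, cut at about 9.5% in these data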;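 also: 0% = DMSO only and 100% = 100 µM cantharidin control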
Target sequence (P53041 whole entry, looked up): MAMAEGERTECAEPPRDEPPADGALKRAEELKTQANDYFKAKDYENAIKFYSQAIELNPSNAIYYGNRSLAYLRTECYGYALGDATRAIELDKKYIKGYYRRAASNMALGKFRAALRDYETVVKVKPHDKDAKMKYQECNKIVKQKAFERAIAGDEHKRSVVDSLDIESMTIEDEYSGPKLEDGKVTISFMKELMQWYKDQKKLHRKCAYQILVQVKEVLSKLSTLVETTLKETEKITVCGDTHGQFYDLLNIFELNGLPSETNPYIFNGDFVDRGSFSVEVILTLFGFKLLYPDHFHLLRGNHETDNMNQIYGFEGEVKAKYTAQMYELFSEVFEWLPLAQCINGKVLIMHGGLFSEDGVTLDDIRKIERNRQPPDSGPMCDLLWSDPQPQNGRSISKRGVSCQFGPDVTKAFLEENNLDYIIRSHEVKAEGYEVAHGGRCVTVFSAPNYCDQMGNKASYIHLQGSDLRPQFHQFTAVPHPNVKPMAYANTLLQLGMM
STEP block: STEP (human) phosphatase inhibition | P54829 | actives 0.25% (n = 360,000) | recombinant STEP, OMFP fluorogenic substrate, fluorescence | inhibition, % at 20 µM;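 active = inhibition at 20 µM, scaled per plate between control wells, above about 37%, limit read from the data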;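 also: 0% = DMSO with enzyme and substrate and 100% = substrate only without enzyme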
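material = STEP tyrosine phosphatase | reagent = fluorogenic phosphatase substrate OMFP at 25 µM final | doses = single compound dose of 20 µM, 1% DMSO final | schedule = 20 min reaction, room temperature, in the dark | measured by = fluorescence, 480/540 nm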
LMPTP block: LMPTP (human) inhibition | recombinant LMPTP-A, OMFP fluorogenic substrate, fluorescence intensity | inhibition, % at 20 µM | AID 651560 | actives 0.22% (n = 360,000) | P24666;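 active = compounds that cut the enzyme signal by at least half of the control window in the single-dose screen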;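 also: plate controls were DMSO wells with enzyme plus substrate for no effect and substrate without enzyme for full effect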
Target sequence (P24666 whole entry, looked up): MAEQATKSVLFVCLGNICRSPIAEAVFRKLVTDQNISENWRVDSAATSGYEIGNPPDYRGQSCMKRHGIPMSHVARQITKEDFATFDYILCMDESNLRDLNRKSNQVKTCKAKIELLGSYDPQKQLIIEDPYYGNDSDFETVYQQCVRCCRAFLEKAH
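Assay system: LMPTP-A enzyme. Input: 0.625 nM LMPTP-A final. Probe or stimulus: 400 µM OMFP. Compound dosing: single 20 µM dose. Schedule: 50 min dark incubation at room temperature. Detection: fluorescence intensity of OMFP turnover product. Read-out: percent inhibition versus substrate-only and uninhibited controls. Benchmarks: no-enzyme low control, uninhibited high control.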
PP1 inh: PP1-alpha (human) inhibition in PP5 counter-screen | P62136 | purified PP1alpha, OMFP fluorescence | inhibition, % at 6.7 µM | actives 0.9% (n = 320,000);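 active = inhibition above the mean inhibition of all tested compounds plus 3 SD, computed separately for each screening campaign, cut at about 15% in these data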
STEP conf: confirmation of human STEP phosphatase inhibitors; shares compounds with STEP block; recombinant STEP, OMFP fluorogenic substrate, fluorescence; inhibition, % at 20 µM; actives 32% (n = 520); AID 623866; call rule not given here;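 also: 0% = enzyme with substrate plus DMSO and 100% = substrate without enzyme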
Active calls of the source: *; x = not tested or not shown. In the library only some 1.9% were active in any assay of this set; here they are far more common.

SMILES	Scp1 inh	PP5 primary	STEP block	LMPTP block	PP1 inh	STEP conf
N/C(=N\OC(=O)CCCc1ccccc1)c1cccc([N+](=O)[O-])c1	-9.6	2.5	55.2*	1.5	0.9	14.6
Cn1cccc1Cc1nnc(SCC(=O)NCC2CCCO2)n1C (stereo not drawn)	-2.8	2.8	-5.0	-1.6	-1.7	x
CC(C)c1ccc(N2C(=O)C(Cl)=C(N3CCOCC3)C2=O)cc1	-7.1	3.0	42.2*	0.8	2.5	-7.1
CN1/C(=C\C=N\O)C(C)(C)c2ccccc21	-3.7	3.3	-2.0	-1.9	-3.1	x
COc1cccc(-c2nnc(NC(=O)c3cccc(F)c3)o2)c1	-12.9	3.6	2.2	0.4	13.6	x
Cc1ccccc1NC(=O)CN1C(=O)c2cccnc2Oc2ccc(Cl)cc21	-4.7	1.0	-2.9	0.4	5.3	x
COc1ccc(CNC(=O)C(C)OC(=O)C23CC4CC(CC(O)(C4)C2)C3)cc1 (stereo not drawn)	-5.3	3.5	97.2*	-0.7	3.1	-2.8
COc1ccc2c(CC(=O)OCc3nc4ccsc4c(=O)[nH]3)coc2c1	-4.7	x	-2.0	1.9	x	x
O=C(Nc1cccc2c(=O)[nH][nH]c(=O)c12)c1ccc([N+](=O)[O-])cc1	x	x	56.7*	20.8	x	47.0*
COc1ccc(NS(=O)(=O)c2cc(NC(=O)/C=C/c3cc(OC)ccc3OC)ccc2N2CCCCC2)cc1	9.2	-0.2	6.0	1.6	1.0	x
CNC(=O)c1cc2c(s1)-c1ccccc1CC2	-7.0	1.4	0.3	0.0	-0.5	x
Cc1ccc(C(=O)Nc2c(C(=O)NCc3ccco3)cnn2-c2ccccc2)cc1	-3.7	-2.1	-0.7	0.0	-2.7	x
CCOc1ccccc1N1Cc2ccccc2C1	-2.6	2.9	-2.5	-0.3	11.4	x
S=C(Nc1ccccc1Cl)NC1CCC(NC(=S)Nc2ccccc2Cl)CC1 (stereo not drawn)	-5.2	1.2	43.6*	-2.5	-3.2	3.7
Cc1ccccc1C(=O)NCCCCc1ccccc1	-8.0	0.0	45.7*	0.9	-1.9	7.1
O=c1c2c3nc4ccccc4nc3n(-c3ccc4c(c3)OCCO4)c2ncn1C1CCCC1	84.8*	1.4	51.2*	26.1	-2.6	-2.8
Cc1ccc(CNC(=O)CSc2nc(=O)n3ccc(C)cc3n2)cc1	x	x	-5.1	4.0	x	x
Cc1nc2oc3ccccc3c(=O)c2cc1C(=O)O	-12.8	-1.0	1.6	-1.2	0.9	x
COc1cc(Cl)cc(/C=N\NC(=O)c2ccc3c(c2)OCO3)c1O	x	x	51.6*	21.5	x	84.0*
COC(=O)Nc1sc2c(c1C(N)=O)CCC(C)C2 (stereo not drawn)	-2.9	0.6	97.1*	2.3	-1.7	80.5*
Cn1c(C(=O)Nc2ccc3c(c2)OCCO3)cc2sccc21	-8.5	2.2	-1.4	0.1	1.9	x
CC(C)CN(CC(C)C)c1ccc(/C=N/n2cnnc2)cc1[N+](=O)[O-]	-2.7	5.1	6.8	3.4	11.2	x
CC(=O)Nc1cccc(NC(=O)C(=O)Nc2ccc3c(c2)N(C(=O)C2CC2)CCC3)c1	-9.5	x	1.9	2.1	x	x
Cc1nn(C)cc1/C=N/NC(=S)Nc1ccccc1	-7.3	0.4	75.8*	0.9	-5.6	49.8*
O=C(Nc1ccccc1-c1nc2ccccc2s1)C1=COCCO1	25.8	-1.2	57.8*	51.4*	1.3	15.9
SMILES	Scp1 inh	PP5 primary	STEP block	LMPTP block	PP1 inh	STEP conf
O=C(CSc1nnc(SCc2cccc3ccccc23)s1)N/N=C/c1c[nH]c2ccccc12	-5.2	5.1	-2.5	3.8	2.8	x
O=C1CS/C(=N\N=C\c2ccco2)N1c1ccccc1	34.4	-0.8	2.3	5.4	-1.2	x
S=c1[nH]nc(-c2cccnc2)n1/N=C/c1ccc(Br)s1	-2.5	1.3	35.7*	8.2	-3.0	29.1*
CCOc1ccc(C(=O)Nc2cc(-c3nc4ccccc4[nH]3)ccc2Cl)cc1[N+](=O)[O-]	6.8	3.4	53.9*	1.9	3.6	46.8*
CN1CCN(C(=O)c2ccc(-c3nn(C)c(=O)c4ccccc34)cc2)CC1	2.2	1.2	14.5	-0.7	-0.9	x
CN(C)CCC(O)c1ccccc1 (stereo not drawn)	-3.3	-1.4	-2.2	-2.9	-1.1	x
O=C(CCCn1cncn1)N1CCCC(Nc2ccc(F)cc2)C1 (stereo not drawn)	-17.3	x	2.8	1.7	x	x
Cc1cc([N+](=O)[O-])c(C)cc1-c1ccc(/C=N/n2cnnc2)o1	45.7	x	49.8*	9.0	x	-1.0
O=[N+]([O-])c1cccc(/C=C/c2nc(C=Nc3ccc4ccccc4c3)c(O)o2)c1	0.6	-2.3	-1.1	8.9	-1.6	x
OCCN1CCN(C(=S)c2ccc(Br)cc2)CC1	2.2	0.5	84.0*	-1.2	-0.7	39.5*
Cn1c(SCC(=O)N2CCCC2)nc2cccnc21	-6.0	2.4	51.7*	0.6	-0.7	1.2
CCc1ccccc1NC(=O)N1CCCC(CCC(=O)N(C)CCc2ccccn2)C1 (stereo not drawn)	-3.9	-0.5	117.0*	1.4	-1.8	12.2
CC1CCN(c2c([N+](=O)[O-])c(=O)oc3ccccc23)CC1	-7.8	-1.6	53.0*	-1.4	-5.3	1.5
O=C(O)CCC(=O)c1ccc(-c2ccccc2)cc1	-6.3	-1.4	0.1	-0.6	-2.1	x
CC(NC(=O)c1cc(S(=O)(=O)N2CCCC2)cn1C)c1ccccc1 (stereo not drawn)	2.4	0.8	-4.5	0.3	1.2	x
Cc1cc([N+](=O)[O-])c2[nH]c(C(=O)N/N=C/c3ccccc3C(=O)O)c(-c3ccccc3)c2c1	2.4	x	73.3*	0.4	x	23.5
COc1ccc(NC(=O)Nc2nnc(-c3ccncc3)s2)cc1	8.3	-0.6	0.8	1.2	2.1	x
COc1cccc2sc(NNC(=O)COc3ccccc3)nc12	-16.6	0.0	2.9	0.6	1.4	x
Cc1cccc2c(C(=O)N3CCN(c4ccccn4)CC3)cc(-c3cccc(Br)c3)nc12	-1.3	0.8	69.0*	5.9	15.4*	18.5
O=S(=O)(c1ccccc1)N1CCN(C(=S)NCCCN2CCOCC2)CC1	4.8	0.2	48.7*	-3.5	-2.3	14.1
O=C(N/N=C/c1cccnc1)c1ccc(F)cc1	3.6	-1.9	-2.5	-0.4	-0.5	x
CSc1ccc(C(=S)N2CCN(CCO)CC2)cc1	-2.7	0.1	53.9*	0.1	-0.7	29.0
Nc1ccc2nc(CCCCc3nc4ccccc4[nH]3)[nH]c2c1	-3.7	x	0.1	9.8	x	x
O=c1oc2ccccc2c2c1C(O)CO2 (stereo not drawn)	-6.5	-1.8	-4.0	-1.7	1.2	x
CCCCNC(=O)c1cccc(C(=O)NCCCC)c1	-8.4	-0.4	95.9*	-1.4	-4.5	4.8
